A1 apoptosis 2: A1 inhibition read as caspase activation | caspase activation, % (concentration not given with the values) | MEF A1-2A-BIM cells, caspase-Glo luminescence, 3 h; percent of clofoctol response, DMSO zero | 24,000 tested, under 10 active; in the data active = caspase activation above about 5.9%
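Evaluation: Caspase-3/7 activity from luminescence increase | Assay system: A1-2A-BIM mouse embryonic fibroblasts | Quantity: 2500 MEF cells/well | Medium: RPMI-1640 plus 10% FBS | Detection: Caspase-Glo 3/7 luminescence, 1 h at room temperature | Dosing: 50 nL compound per well, pinned | Timing: Cells settled overnight, compound exposure 3 h at 37 °C, 5% CO2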
INS-1E ATP HTS: INS-1E beta cell protection from cytokine death; INS-1E cytokine-induced death, ATP luminescence, 48 h; normalised: neutral wells 0, positive control 100; protection from cytokine-induced ATP loss, % at 10 µM; 20,000 tested, 0.1% active;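 active = mean replicate protection from cytokine-induced ATP loss at least 50% and at least 75% of replicates each reaching 50%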
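Material: INS-1E rat cells; Quantity: 8000 cells/well; Buffer or medium: phenol-red-free RPMI with 5% fetal bovine serum; Probe or stimulus: cytokine cocktail of IFN-γ, TNF-α and IL-1β; Compound dosing: single test concentration per compound, delivered by pin transfer; Incubation: 48 h co-treatment, 10 min post-lysis read; Signal: CellTiter-Glo luminescence.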
T cruzi HTS: inhibitors of intracellular Trypanosoma cruzi | intracellular Trypanosoma cruzi in host cells, plate reader | activity score (inhibition), % at 5.01 µM | 22,000 tested, 4.9% active | AID 651903; in the data active = activity score above about 55%;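 also: parasites and compound incubated about four days before reading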
Numbers stand for hits. This excerpt belongs to a sample that is enriched for hits.

What do the screens show for `C[C@H]1CN([C@@H](C)CO)C(=O)c2cccc(NS(=O)(=O)c3ccccc3)c2O[C@H]1CN(C)Cc1ccc(C(=O)Nc2ccccc2N)cc1`?
A1 apoptosis 2: inactive; INS-1E ATP HTS: inactive; T cruzi HTS: inactive

What do the screens show for `O=C(O)CCCCCCC(=O)N/N=C/c1ccccc1O`?
A1 apoptosis 2: inactive; INS-1E ATP HTS: inactive; T cruzi HTS: inactive

What do the screens show for `C[C@@H]1CN([C@H](C)CO)C(=O)Cc2cc(NS(=O)(=O)c3ccc(Cl)cc3)ccc2O[C@H]1CN(C)Cc1ccc(Oc2ccccc2)cc1`?
INS-1E ATP HTS: inactive; T cruzi HTS: 63.7

Results for O=C(CCCCC(=O)N/N=C/c1ccc(F)c(Oc2ccccc2)c1)NO ?
INS-1E ATP HTS: inactive; T cruzi HTS: inactive

What do the screens show for `C[C@@H]1CN([C@H](C)CO)C(=O)Cc2cc(NC(=O)Cc3cn(C)c4ccccc34)ccc2O[C@@H]1CN(C)Cc1ccc(Cl)c(Cl)c1`?
A1 apoptosis 2: inactive; INS-1E ATP HTS: inactive; T cruzi HTS: 69

What do the screens show for `CC(C)(C)OC(=O)NCCOCCOCCNc1ncnc2ccccc12`?
A1 apoptosis 2: inactive

How did NC(=O)COc1ccccc1/C=N/NC(=O)CCCCCC(=O)NO do in these assays?
A1 apoptosis 2: inactive

What do the screens show for `COc1ccc(O)c(/C=N/NC(=O)c2ccccn2)c1`?
INS-1E ATP HTS: inactive; T cruzi HTS: inactive

How did COc1ccc([Si](C)(C)[C@H]2[C@H](CCO)O[C@@]3(C(=O)N(Cc4cccc(N5CCC5=O)c4)c4ccccc43)[C@@H]2C)cc1 do in these assays?
A1 apoptosis 2: inactive

Results for CC(C)(C)OC(=O)Nc1ccc(/C=N/NC(=O)c2ccccc2O)cc1 ?
INS-1E ATP HTS: inactive; T cruzi HTS: inactive

Results for Cc1noc(C)c1S(=O)(=O)Nc1ccc2c(c1)C(=O)N([C@H](C)CO)C[C@H](C)[C@H](CN(C)Cc1ccc(C(F)(F)F)cc1)O2 ?
INS-1E ATP HTS: inactive; T cruzi HTS: 63

What do the screens show for `C[C@H]1CN([C@@H](C)CO)C(=O)c2cccc(NS(=O)(=O)c3ccc(Cl)cc3)c2O[C@H]1CN(C)Cc1ccc(-c2ccccc2)cc1`?
INS-1E ATP HTS: inactive; T cruzi HTS: 59

What do the screens show for `COc1cc2c(cc1O)C(c1cccs1)N(Cc1cccc(OC(F)(F)F)c1)CC2` (centres undefined)?
A1 apoptosis 2: inactive

How did O=C(CCCCCCC(=O)Nc1ccccc1O)N/N=C/c1ccc(O)c2ccccc12 do in these assays?
A1 apoptosis 2: inactive; INS-1E ATP HTS: inactive; T cruzi HTS: inactive

How did COc1ccccc1CN1C(=O)c2ccccc2[C@](Cc2ccccc2I)(C(=O)NCC(C)C)[C@@H]1c1ccc(CO)cc1 do in these assays?
A1 apoptosis 2: inactive

How did O=C(CCCCCCC(=O)Nc1ccccc1O)N/N=C/c1ccccc1C(=O)O do in these assays?
INS-1E ATP HTS: inactive; T cruzi HTS: inactive

Results for C[C@@H]1CN([C@H](C)CO)C(=O)Cc2cc(NC(=O)Nc3ccc(C(F)(F)F)cc3)ccc2O[C@@H]1CN(C)Cc1ccc(Cl)c(Cl)c1 ?
INS-1E ATP HTS: inactive; T cruzi HTS: 65.2

Results for C[C@@H]1CN([C@H](C)CO)C(=O)c2cc(NS(=O)(=O)c3ccccc3)ccc2O[C@@H]1CN(C)Cc1ccc(Cl)c(Cl)c1 ?
INS-1E ATP HTS: inactive; T cruzi HTS: inactive

What do the screens show for `C[C@H](CO)N1C[C@H](C)[C@@H](CN(C)C(=O)Nc2ccc(C(F)(F)F)cc2)Oc2c(NC(=O)Nc3ccc(C(F)(F)F)cc3)cccc2C1=O`?
A1 apoptosis 2: inactive; INS-1E ATP HTS: inactive; T cruzi HTS: 78

Results for C[C@@H]1CN([C@H](C)CO)C(=O)Cc2cc(NC(=O)Cc3cn(C)c4ccccc34)ccc2O[C@@H]1CN(C)CC1CCCCC1 ?
A1 apoptosis 2: inactive; INS-1E ATP HTS: inactive; T cruzi HTS: inactive

What do the screens show for `O=C(CCCCC(=O)N/N=C/c1cccc(B(O)O)c1)NO`?
A1 apoptosis 2: inactive

What do the screens show for `Cc1noc(C)c1S(=O)(=O)Nc1ccc2c(c1)CC(=O)N([C@H](C)CO)C[C@@H](C)[C@@H](CN(C)Cc1ccc(-c3ccccc3)cc1)O2`?
A1 apoptosis 2: inactive; INS-1E ATP HTS: inactive; T cruzi HTS: 60

High-throughput results as filed in PubChem BioAssay.
